{
  "source": "paper PMC5532717",
  "about": "(ACS Central Science, 2017)",
  "format_in_all_cases": "biochemical",
  "key": {"sucrase-isomaltase (SIS)": {"biological_target": "sucrase-isomaltase (SIS) (Mus musculus, UniProt B5THE3)", "sequence (B5THE3 1-1818)": "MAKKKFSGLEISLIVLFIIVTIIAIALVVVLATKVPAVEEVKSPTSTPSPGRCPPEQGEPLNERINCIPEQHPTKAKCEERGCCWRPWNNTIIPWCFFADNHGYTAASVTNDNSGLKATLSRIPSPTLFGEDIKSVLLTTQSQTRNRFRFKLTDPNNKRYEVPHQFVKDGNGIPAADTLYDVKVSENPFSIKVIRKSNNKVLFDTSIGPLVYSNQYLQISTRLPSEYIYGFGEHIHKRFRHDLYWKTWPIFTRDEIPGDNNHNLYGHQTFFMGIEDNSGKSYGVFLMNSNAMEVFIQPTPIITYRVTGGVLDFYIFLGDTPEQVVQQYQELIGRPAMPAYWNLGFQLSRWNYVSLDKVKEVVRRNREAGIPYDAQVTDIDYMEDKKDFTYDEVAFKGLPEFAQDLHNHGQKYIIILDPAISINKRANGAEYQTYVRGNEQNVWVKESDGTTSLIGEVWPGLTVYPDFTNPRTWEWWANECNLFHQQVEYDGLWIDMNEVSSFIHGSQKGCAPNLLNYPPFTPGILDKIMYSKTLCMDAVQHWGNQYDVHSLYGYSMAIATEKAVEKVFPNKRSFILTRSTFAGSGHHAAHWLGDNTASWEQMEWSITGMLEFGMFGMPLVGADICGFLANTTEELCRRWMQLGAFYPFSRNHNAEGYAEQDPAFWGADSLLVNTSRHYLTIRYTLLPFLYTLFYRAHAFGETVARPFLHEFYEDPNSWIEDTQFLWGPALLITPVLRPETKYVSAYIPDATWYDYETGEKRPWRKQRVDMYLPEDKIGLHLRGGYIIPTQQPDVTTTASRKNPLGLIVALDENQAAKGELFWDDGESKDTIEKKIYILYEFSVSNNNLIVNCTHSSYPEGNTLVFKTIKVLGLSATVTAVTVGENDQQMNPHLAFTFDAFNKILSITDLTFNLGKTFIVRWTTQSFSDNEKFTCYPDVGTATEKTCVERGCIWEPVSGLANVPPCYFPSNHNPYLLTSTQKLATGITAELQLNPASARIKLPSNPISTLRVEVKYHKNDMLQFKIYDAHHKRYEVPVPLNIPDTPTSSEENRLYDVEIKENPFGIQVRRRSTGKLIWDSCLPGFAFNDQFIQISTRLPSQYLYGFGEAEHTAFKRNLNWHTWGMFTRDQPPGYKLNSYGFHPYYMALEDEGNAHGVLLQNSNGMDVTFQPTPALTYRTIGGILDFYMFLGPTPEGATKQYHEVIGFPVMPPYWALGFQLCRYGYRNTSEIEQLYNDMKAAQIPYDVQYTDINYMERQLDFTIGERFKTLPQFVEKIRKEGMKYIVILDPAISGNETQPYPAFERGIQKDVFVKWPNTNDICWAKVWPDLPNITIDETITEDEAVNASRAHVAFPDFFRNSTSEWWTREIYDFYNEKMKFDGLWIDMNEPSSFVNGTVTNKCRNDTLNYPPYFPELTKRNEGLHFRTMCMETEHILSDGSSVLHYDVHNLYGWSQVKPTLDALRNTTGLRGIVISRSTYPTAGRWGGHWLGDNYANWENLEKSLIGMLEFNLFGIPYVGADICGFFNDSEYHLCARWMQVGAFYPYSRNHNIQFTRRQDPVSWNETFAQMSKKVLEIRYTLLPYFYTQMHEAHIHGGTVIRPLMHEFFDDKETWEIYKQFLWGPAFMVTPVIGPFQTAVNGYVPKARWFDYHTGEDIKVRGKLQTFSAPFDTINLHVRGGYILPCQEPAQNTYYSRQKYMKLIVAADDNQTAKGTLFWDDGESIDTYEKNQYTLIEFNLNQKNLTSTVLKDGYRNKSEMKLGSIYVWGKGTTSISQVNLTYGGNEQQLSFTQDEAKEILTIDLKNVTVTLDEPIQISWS", "experiment": "Competitive ABPP against probe 13 in mouse gastrointestinal lysate", "conditions": "mouse intestine lysate, 1 h at 37 °C", "in_short": "(§1)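 Mixed mouse duodenum, jejunum and ileum homogenates were made in 25 mM potassium phosphate pH 6.5 with protease inhibitors (40 μg protein). Held 5 min on ice in McIlvaine buffer pH 4 or 7. Incubated 1 h at 37 °C with test compound (final 150 to 0.005 μM, plus 0), then probe 13 for 30 min at 37 °C. Boiled in Laemmli buffer, 10% SDS–PAGE, Cy5 fluorescence scan.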"}, "GANAB": {"biological_target": "T1, GANAB (Homo sapiens, UniProt Q14697)", "T1 sequence (Q14697 29-944)": "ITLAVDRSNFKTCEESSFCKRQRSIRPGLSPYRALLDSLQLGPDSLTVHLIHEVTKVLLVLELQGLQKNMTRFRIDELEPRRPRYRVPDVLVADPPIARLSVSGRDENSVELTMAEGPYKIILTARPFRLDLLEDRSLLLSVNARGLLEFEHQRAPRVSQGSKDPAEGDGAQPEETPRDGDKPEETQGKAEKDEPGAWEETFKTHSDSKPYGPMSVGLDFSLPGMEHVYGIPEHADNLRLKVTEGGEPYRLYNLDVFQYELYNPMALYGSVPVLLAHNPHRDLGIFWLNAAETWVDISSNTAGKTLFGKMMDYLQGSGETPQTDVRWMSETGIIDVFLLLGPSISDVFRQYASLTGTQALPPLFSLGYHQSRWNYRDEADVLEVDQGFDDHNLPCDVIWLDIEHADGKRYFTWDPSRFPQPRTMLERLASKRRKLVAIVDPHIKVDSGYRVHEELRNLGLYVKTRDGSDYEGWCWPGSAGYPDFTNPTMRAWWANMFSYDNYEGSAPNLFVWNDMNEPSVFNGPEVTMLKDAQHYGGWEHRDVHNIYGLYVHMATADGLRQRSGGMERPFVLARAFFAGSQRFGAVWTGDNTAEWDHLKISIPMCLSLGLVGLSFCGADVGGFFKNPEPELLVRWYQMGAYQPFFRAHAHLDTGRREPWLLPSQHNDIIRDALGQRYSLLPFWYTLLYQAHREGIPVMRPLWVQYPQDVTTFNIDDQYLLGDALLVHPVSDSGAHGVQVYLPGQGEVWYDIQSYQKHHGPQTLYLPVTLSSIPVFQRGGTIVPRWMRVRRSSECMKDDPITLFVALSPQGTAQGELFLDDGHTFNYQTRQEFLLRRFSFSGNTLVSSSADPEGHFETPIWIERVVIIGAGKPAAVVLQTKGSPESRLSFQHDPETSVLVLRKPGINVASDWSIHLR", "T1 sequence (P14314 15-528 partner)": "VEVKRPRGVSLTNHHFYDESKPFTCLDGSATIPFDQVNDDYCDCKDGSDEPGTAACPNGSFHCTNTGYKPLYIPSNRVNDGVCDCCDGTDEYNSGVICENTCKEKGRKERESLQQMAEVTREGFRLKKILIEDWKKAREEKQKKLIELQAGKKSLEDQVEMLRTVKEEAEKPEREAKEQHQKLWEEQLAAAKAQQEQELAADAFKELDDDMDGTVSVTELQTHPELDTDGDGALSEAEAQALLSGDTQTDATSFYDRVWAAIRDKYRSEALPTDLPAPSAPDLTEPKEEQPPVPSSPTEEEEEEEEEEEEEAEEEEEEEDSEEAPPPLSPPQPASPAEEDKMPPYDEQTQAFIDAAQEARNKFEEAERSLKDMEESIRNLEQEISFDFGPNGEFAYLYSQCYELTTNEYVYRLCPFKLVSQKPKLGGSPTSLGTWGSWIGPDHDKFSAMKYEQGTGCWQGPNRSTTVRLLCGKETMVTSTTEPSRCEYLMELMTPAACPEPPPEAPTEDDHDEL", "experiment": "Competitive ABPP against probe 13 in fibroblast lysates, pH 7", "conditions": "pH 7, preincubation 15, 30 or 60 min", "in_short": "(§2)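 Human normal dermal fibroblast homogenate (17.6 μg total protein) in 150 mM McIlvaine buffer for 5 min on ice, at pH 4 for GAA and pH 7 for GANAB. Exposed to test compound for 15, 30 or 60 min at 37 °C, then labeled with Cy5 aziridine probe 13 for 30 min at 37 °C. Denatured at 98 °C, 10% SDS–PAGE, Cy5 in-gel fluorescence scan.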"}, "GBA2": {"biological_target": "T2, GBA2 (Homo sapiens, UniProt Q9HCG7)", "T2 sequence (Q9HCG7 1-927)": "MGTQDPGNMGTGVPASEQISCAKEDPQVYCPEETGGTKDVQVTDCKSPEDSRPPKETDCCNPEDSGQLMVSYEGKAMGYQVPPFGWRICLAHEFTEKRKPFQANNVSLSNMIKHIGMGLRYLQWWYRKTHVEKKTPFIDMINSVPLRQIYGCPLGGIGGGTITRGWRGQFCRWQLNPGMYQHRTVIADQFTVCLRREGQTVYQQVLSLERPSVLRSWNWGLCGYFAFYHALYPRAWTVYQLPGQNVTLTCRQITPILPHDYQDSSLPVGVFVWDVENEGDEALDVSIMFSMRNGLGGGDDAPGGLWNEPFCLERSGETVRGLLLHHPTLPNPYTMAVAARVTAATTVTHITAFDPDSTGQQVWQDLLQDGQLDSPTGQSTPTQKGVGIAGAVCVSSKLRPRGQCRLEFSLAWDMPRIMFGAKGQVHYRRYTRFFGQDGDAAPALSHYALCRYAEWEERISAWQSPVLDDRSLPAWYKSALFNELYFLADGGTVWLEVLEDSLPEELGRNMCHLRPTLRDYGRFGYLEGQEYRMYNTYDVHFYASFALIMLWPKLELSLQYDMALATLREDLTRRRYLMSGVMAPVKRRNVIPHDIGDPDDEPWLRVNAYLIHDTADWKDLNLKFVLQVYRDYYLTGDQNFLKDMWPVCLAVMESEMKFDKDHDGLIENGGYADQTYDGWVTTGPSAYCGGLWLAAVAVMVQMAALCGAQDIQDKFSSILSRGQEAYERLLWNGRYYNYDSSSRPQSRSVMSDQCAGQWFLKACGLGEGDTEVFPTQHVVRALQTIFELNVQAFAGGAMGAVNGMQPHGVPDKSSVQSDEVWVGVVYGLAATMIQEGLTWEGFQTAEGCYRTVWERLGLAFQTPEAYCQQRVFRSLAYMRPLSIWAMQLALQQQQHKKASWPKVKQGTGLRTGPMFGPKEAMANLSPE", "experiment": "In vitro apparent IC50, GBA2 overexpressing HEK293T lysate, 4-MU-β-Glc", "in_short": "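The enzyme source was GBA2-overexpressing HEK293T lysate or recombinant human GAA. It was preincubated 30 min at 37 °C with a range of test compound concentrations, then transferred into 4-MU glucoside substrate mixture to measure residual activity. Quenched with 1 M NaOH–glycine pH 10.3; 4-MU fluorescence at λex 366/λem 445 nm. Apparent IC50 is the mean of three technical replicates.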"}, "GAA [1]": {"biological_target": "GAA (Mus musculus, UniProt P70699)", "sequence (P70699 70-953)": "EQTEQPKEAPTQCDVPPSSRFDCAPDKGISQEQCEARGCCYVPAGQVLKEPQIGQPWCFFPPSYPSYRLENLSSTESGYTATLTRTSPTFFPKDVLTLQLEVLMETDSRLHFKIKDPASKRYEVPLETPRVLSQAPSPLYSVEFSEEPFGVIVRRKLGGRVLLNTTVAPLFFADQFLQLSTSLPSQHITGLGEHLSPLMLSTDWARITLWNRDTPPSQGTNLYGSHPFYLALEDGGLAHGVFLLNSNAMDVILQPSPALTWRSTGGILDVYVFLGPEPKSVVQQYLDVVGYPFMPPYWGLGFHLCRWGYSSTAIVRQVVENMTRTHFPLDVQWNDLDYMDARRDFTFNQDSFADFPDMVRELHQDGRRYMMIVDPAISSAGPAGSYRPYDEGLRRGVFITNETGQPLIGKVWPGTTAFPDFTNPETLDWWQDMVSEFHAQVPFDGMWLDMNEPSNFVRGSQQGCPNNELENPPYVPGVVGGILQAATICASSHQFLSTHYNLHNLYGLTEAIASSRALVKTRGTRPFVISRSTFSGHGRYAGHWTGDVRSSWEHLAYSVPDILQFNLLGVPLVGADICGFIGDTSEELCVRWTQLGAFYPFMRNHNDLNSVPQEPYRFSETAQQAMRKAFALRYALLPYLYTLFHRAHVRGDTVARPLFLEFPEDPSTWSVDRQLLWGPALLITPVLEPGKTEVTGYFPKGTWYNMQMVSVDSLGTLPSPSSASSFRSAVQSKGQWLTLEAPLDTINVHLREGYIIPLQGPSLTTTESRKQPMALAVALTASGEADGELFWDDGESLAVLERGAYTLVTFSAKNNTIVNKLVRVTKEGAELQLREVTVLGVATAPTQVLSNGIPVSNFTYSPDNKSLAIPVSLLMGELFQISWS", "experiment": "Competitive ABPP against probe 13 in mouse gastrointestinal lysate", "conditions": "mouse intestine lysate, 1 h at 37 °C", "in_short": "as §1"}, "GAA [2]": {"biological_target": "GAA (Homo sapiens, UniProt P10253)", "experiment": "Competitive ABPP against probe 13 in fibroblast lysates, pH 4", "conditions": "pH 4, preincubation 15, 30 or 60 min", "in_short": "as §2"}},
  "data": [
    {"smiles": "O=S1(=O)O[C@@H]2[C@H](O)[C@@H](O)[C@H](O)[C@@H](CO)[C@@H]2O1", "note": "[Compound 5, 1,6-epi-cyclophellitol cyclosulfate]", "values": [
      {"measurement": "inhibition of probe 13 labeling of SIS", "setting": "sucrase-isomaltase (SIS)", "result": "inhibited"},
      {"measurement": "inhibition of probe 13 labeling of GANAB", "setting": "GANAB", "result": "time dependent inhibition"},
      {"measurement": "IC50", "setting": "GBA2", "result": "> 100", "unit": "µM"},
      {"measurement": "inhibition of probe 13 labeling of GAA", "setting": "GAA [1]", "result": "inhibited"},
      {"measurement": "inhibition of probe 13 labeling of GAA", "setting": "GAA [2]", "result": "time dependent inhibition"}
    ]}
  ]
}
